Our source for the IC50, Activity and MIC values is ChEMBL document CHEMBL1154912, “Moluccensins H-J, 30-ketophragmalin limonoids from Xylocarpus moluccensis” (J Nat Prod, 2010).

One assay relates to BT-474. The assay can be described thus: Cytotoxicity against human BT474 cells after 3 days by MTT assay. Conditions: BT-474, 72 h. It is filed as functional, cell-based. In a few lines: (§1)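 Cells grown in RPMI-1640 with 25 mM HEPES, 0.25% sodium bicarbonate, 5% FBS and 100 µg/mL kanamycin. Freshly trypsinized cells seeded at 5000 per well, compound added from DMSO-diluted stock, cultured three days. Attached cells stained with MTT, bound dye solubilized, absorbance read at 540 nm. IC50 (50% growth inhibition) averaged from at least six independent determinations.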

A short description of assay [1]: Cytotoxicity against human ChaGo cells after 3 days by MTT assay. The assay is classed as functional, cell-based. Conditions: 72 h. In short, it runs like this: as §1
The next assay relates to HepG2. Nature of the assay: Cytotoxicity against human HepG2 cells after 3 days by MTT assay. Conditions: HepG2, 72 h. It is filed as functional, cell-based. In short, it runs like this:
as §1
(Formazan colour is commonly taken as a measure of viable cells.)

A short description of assay [2]: Cytotoxicity against human KATO III cells after 3 days by MTT assay. It is filed as functional, cell-based, KATO III cell. Conditions: 72 h. In a few lines:
as §1

The test system of a further assay is SW-620. Nature of the assay: Cytotoxicity against human SW620 cells after 3 days by MTT assay. It is filed as functional, cell-based. Conditions: SW-620, 72 h. In short, it runs like this: as §1
A further assay concerns Staphylococcus hominis. Nature of the assay: Antibacterial activity against Staphylococcus hominis ATCC 27844 by broth microdilution method. It is filed as functional. In short, it runs like this:
(§2)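 Broth microdilution per NCCLS protocol in Mueller Hinton broth; serial doubling dilutions from 0.5 to 256 µg/mL; final inoculum 5 × 10^5 cfu/mL. MIC taken as lowest concentration with no visible growth judged by turbidity.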
Background: Broth dilution looks for growth in wells or tubes with falling amounts of substance.

Another assay deals with Enterococcus faecalis. Nature of the assay: Antibacterial activity against Enterococcus faecalis ATCC 29212 by broth microdilution method. The assay is classed as functional. In short, it runs like this:
as §2

Converted amounts (≈) assume the structure as drawn. The source made the active and inactive calls.

Usually IC50 stands for the concentration that gives 50% inhibition. Read a low IC50 as greater potency. Take `COC(=O)C[C@H]1[C@]2(C)C[C@]3(O)[C@@](O)(C(=O)C4=C(CC[C@]5(C)C4=CC(=O)O[C@H]5c4ccoc4)[C@]13C)[C@H]2OC(C)=O` [MOLUCCENSIN H]: the 50% inhibitory concentration (IC50) (in the assay with BT-474; in assay [1]; in the assay with HepG2; in assay [2]; with SW-620) was over 10 µg/mL throughout. In addition, the result with Staphylococcus hominis and in the assay with Enterococcus faecalis was inactive.
For the compound `COC(=O)C[C@H]1[C@]2(C)C[C@]3(O)[C@@H](C(=O)C4=C5CC(=O)O[C@@H](c6ccoc6)[C@]5(C)CC[C@@H]4[C@]13C)[C@H]2OC(C)=O` [MOLUCCENSIN J], the IC50 (with BT-474; in assay [1]; in the assay on HepG2; in assay [2]; with SW-620) was over 10 µg/mL each time. The outcome in the assay on Staphylococcus hominis and with Enterococcus faecalis was inactive.
One may read the MIC as the smallest concentration in the dilution series that meets the test's criterion for growth inhibition. A low value points to a more susceptible organism. For `COC(=O)C[C@H]1[C@]2(C)C[C@@]3(O)[C@]1(C)[C@H]1CC[C@]4(C)C(=C1C(=O)[C@@]3(OC)[C@H]2OC(C)=O)CC(=O)O[C@H]4c1ccoc1` [MOLUCCENSIN I], the concentration for half-maximal inhibition (IC50) (in the assay on BT-474; in assay [1]; in the assay with HepG2; in assay [2]; in the assay with SW-620) was over 10 µg/mL each time. For the same compound, the MIC against Staphylococcus hominis amounted to 256 µg/mL (≈ 460 µM); with Enterococcus faecalis, 223 µg/mL (≈ 401 µM).
